From article PMC7686114 (Bioorganic chemistry, 2020)

How the values were obtained:
[1] = test system: intracellular cGMP levels in HEK293 cells; test: Luciferase cGMP biosensor assay; type: cell-based, human; settings: for intracellular cGMP levels (luminescence), concentration dependence: pretreated with sodium nitroprusside
Procedure, shortened: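 HEK293 cells stably expressing a GloSensor cGMP-40F construct (human PDE5A GAF-A fused to firefly luciferase) were G418-selected. Cells were seeded at 6×10⁴/well and attached overnight in DMEM + 10% FBS at 37°C, 5% CO2. They were preincubated at room temperature in CO2-independent medium with 10% FBS and 5 mmol/L luciferin. 50 μM sodium nitroprusside was added together with test compound, and luminescence was read every minute for 1 h.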

human recombinant PDE5 = human recombinant PDE5 (Homo sapiens, UniProt O76074); test: PDE5 inhibition, IMAP fluorescence polarization assay; type: biochemical; settings: for inhibition at 50 µM: read-out: PDE5 % inh at 50 (μM); for PDE5 inhibitory activity (in words): SAR statement vs parent compound; for reduction in PDE5 inhibitory activity of pyrazole vs pyrazoline: compounds 34 and 35 compared to compounds 1 and 4

Row | inhibition at 50 µM (human recombinant PDE5) | IC50 (human recombinant PDE5) | SMILES | other results
1 |  |  | CN1CC(=O)N2[C@H](c3ccc4c(c3)OCO4)c3[nH]c4ccccc4c3C[C@@H]2C1=O [Tadalafil, tadalafil, reference compound] | intracellular cGMP levels (luminescence), concentration dependence [1]: concentration-dependent increase
2 | 77.1% |  | CC(C)(C)C1=NN(c2ccc(C(=O)O)cc2)C(c2ccc(O)cc2)C1 (centres unmarked) [Compound 24, 4-(3-tert-Butyl-5-(4-hydroxyphenyl)-4,5-dihydro-1H-pyrazol-1-yl)benzoic acid] | 
3 | 95.3% |  | CCOc1ccc(C2CC(C(C)(C)C)=NN2c2ccc(C(=O)O)cc2)cc1 (centres unmarked) [Compound 19, 4-(3-(tert-Butyl)-5-(4-ethoxyphenyl)-4,5-dihydro-1H-pyrazol-1-yl)benzoic acid] | relative potency/efficacy in increasing intracellular cGMP levels ([1]; comparison among tadalafil, celecoxib, 11 and 19): substantially higher efficacy; intracellular cGMP levels (luminescence), concentration dependence [1]: concentration-dependent increase
4 | 100% |  | CC(C)(C)C1=NN(c2cccc(C(=O)O)c2)C(c2ccc(Cl)cc2)C1 (centres unmarked) [Compound 29, 3-(3-tert-Butyl-5-(4-chlorophenyl)-4,5-dihydro-1H-pyrazol-1-yl)benzoic acid] | fold reduction in PDE5 inhibitory potency compared to compound 7 (human recombinant PDE5; vs compound 7 (4-COOH, 4-chlorophenyl)): 3 fold
5 | 100% |  | CC(C)(C)C1=NN(c2ccc(C(=O)O)cc2)C(c2ccc(Cl)c(Cl)c2)C1 (centres unmarked) [Compound 12, 4-(3-(tert-Butyl)-5-(3,4-dichlorophenyl)-4,5-dihydro-1H-pyrazol-1-yl)benzoic acid] | 
6 | 23.6% |  | CC(C)(C)C1=NN(c2ccc(C(=O)O)cc2)C(c2ccco2)C1 (centres unmarked) [Compound 27, 4-(3-tert-Butyl-5-(furan-2-yl)-4,5-dihydro-1H-pyrazol-1-yl)benzoic acid] | PDE5 inhibitory activity (in words) (human recombinant PDE5): detrimental to the activity
7 | 16% |  | CCOC(=O)c1ccc(N2N=C(C(C)(C)C)CC2c2cccc([N+](=O)[O-])c2)cc1 (centres unmarked) [Compound 37, Ethyl 4-(3-tert-butyl-5-(3-nitrophenyl)-4,5-dihydro-1H-pyrazol-1-yl)benzoate] | PDE5 inhibitory activity (in words) (human recombinant PDE5): diminished the PDE5 inhibitory activity
8 | 85% | 3.3 µM | CC(C)(C)C1=NN(c2ccc(C(=O)O)cc2)C(c2ccc(Cl)cc2)C1 (centres unmarked) [Compound 7, 4-(3-tert-Butyl-5-(4-chlorophenyl)-4,5-dihydro-1H-pyrazol-1-yl)benzoic acid] | 
9 | 28.1% |  | CC(C)(C)C1=NN(c2ccc(C(=O)O)cc2)C(c2cccs2)C1 (centres unmarked) [Compound 28, 4-(3-tert-Butyl-5-(thiophen-2-yl)-4,5-dihydro-1H-pyrazol-1-yl)benzoic acid] | PDE5 inhibitory activity (in words) (human recombinant PDE5): detrimental to the activity
10 | 10.5% |  | CCOC(=O)c1ccc(N2N=C(C(C)(C)C)CC2c2ccc(Cl)cc2)cc1 (centres unmarked) [Compound 36, Ethyl 4-(3-tert-butyl-5-(4-chlorophenyl)-4,5-dihydro-1H-pyrazol-1-yl)benzoate] | PDE5 inhibitory activity (in words) (human recombinant PDE5): diminished the PDE5 inhibitory activity
11 | 87.6% | 3.2 µM | CC(C)(C)C1=NN(c2ccc(C(=O)O)cc2)C(c2cccc([N+](=O)[O-])c2)C1 (centres unmarked) [Compound 20, 4-(3-tert-Butyl-5-(3-nitrophenyl)-4,5-dihydro-1H-pyrazol-1-yl)benzoic acid] | 
12 | 80% | 21.8 µM | CC(C)(C)C1=NN(c2ccc(C(=O)O)cc2)C(c2ccc3ccccc3c2)C1 (centres unmarked) [Compound 26, 4-(3-(tert-Butyl)-5-(naphthalen-2-yl)-4,5-dihydro-1H-pyrazol-1-yl)benzoic acid] | 
13 | 47% | > 50 µM | COc1ccc(OC)c(C2CC(C(C)(C)C)=NN2c2ccc(C(=O)O)cc2)c1 (centres unmarked) [Compound 17, 4-(3-tert-Butyl-5-(2,5-dimethoxyphenyl)-4,5-dihydro-1H-pyrazol-1-yl)benzoic acid] | 
14 | 88% | 7.2 µM | CC(C)(C)C1=NN(c2ccc(C(=O)O)cc2)C(c2ccc(Br)cc2)C1 (centres unmarked) [Compound 10, 4-(5-(4-Bromophenyl)-3-tert-butyl-4,5-dihydro-1H-pyrazol-1-yl)benzoic acid] | 
15 | 75% | 13.8 µM | CC(C)(C)C1=NN(c2ccc(C(=O)O)cc2)C(c2ccc(C#N)cc2)C1 (centres unmarked) [Compound 23, 4-(3-tert-Butyl-5-(4-cyanophenyl)-4,5-dihydro-1H-pyrazol-1-yl)benzoic acid] | 
16 | 99.1% | 28.8 µM | CC(C)(C)C1=NN(c2ccc(C(=O)O)cc2)C(c2c(Cl)cccc2Cl)C1 (centres unmarked) [Compound 13, 4-(3-(tert-Butyl)-5-(2,6-dichlorophenyl)-4,5-dihydro-1H-pyrazol-1-yl)benzoic acid] | 
17 | 100% |  | CC(C)(C)C1=NN(c2ccc(C(=O)O)cc2)C(c2ccccc2Cl)C1 (centres unmarked) [Compound 5, 4-(3-(tert-Butyl)-5-(2-chlorophenyl)-4,5-dihydro-1H-pyrazol-1-yl)benzoic acid] | 

Row | inhibition at 50 µM (human recombinant PDE5) | IC50 (human recombinant PDE5) | SMILES | other results
18 | 95% |  | COc1ccc(C2CC(C(C)(C)C)=NN2c2ccc(C(=O)O)cc2)cc1 (centres unmarked) [Compound 15, 4-(3-tert-Butyl-5-(4-methoxyphenyl)-4,5-dihydro-1H-pyrazol-1-yl) benzoic acid] | fold increase in PDE5 inhibitory potency compared to methyl derivative 22 (human recombinant PDE5; vs compound 22): 4 fold
19 | 91.4% |  | CC(C)(C)C1=NN(c2ccc(C(=O)O)cc2)C(c2cccc(Br)c2)C1 (centres unmarked) [Compound 9, 4-(5-(3-Bromophenyl)-3-(tert-butyl)-4,5-dihydro-1H-pyrazol-1-yl)benzoic acid] | 
20 | 46% |  | CC(C)(C)C1=NN(c2ccccc2C(=O)O)C(c2ccc(Cl)cc2)C1 (centres unmarked) [Compound 30, 2-(3-tert-Butyl-5-(4-chlorophenyl)-4,5-dihydro-1H-pyrazol-1-yl)benzoic acid] | PDE5 inhibitory activity (in words) (human recombinant PDE5): diminished the activity
21 | 66.5% |  | Cc1ccc(-c2cc(C(F)(F)F)nn2-c2ccc(S(N)(=O)=O)cc2)cc1 [Celecoxib, celecoxib, reference compound] | 
22 | 75% | 31.3 µM | CC(C)(C)c1cc(-c2ccc(F)cc2)n(-c2ccc(C(=O)O)cc2)n1 [Compound 35, 4-(3-tert-Butyl-5-(4-fluorophenyl)-1H-pyrazol-1-yl) benzoic acid] | reduction in PDE5 inhibitory activity of pyrazole vs pyrazoline (human recombinant PDE5): 3–4 times
23 | 88% |  | CC(C)(C)C1=NN(c2ccc(C(=O)O)cc2)C(c2ccccc2)C1 (centres unmarked) [Compound 1, 4-(3-tert-Butyl-5-phenyl-4,5-dihydro-1H-pyrazol-1-yl)benzoic acid] | 
24 | 80% | 7.7 µM | CC(C)(C)C1=NN(c2ccc(C(=O)O)cc2)C(c2ccc(F)cc2)C1 (centres unmarked) [Compound 4, 4-(3-tert-Butyl-5-(4-fluorophenyl)-4,5-dihydro-1H-pyrazol-1-yl)benzoic acid] | 
25 | 94.4% | 3.7 µM | CC(C)(C)C1=NN(c2ccc(C(=O)O)cc2)C(c2cccc(F)c2)C1 (centres unmarked) [Compound 3, 4-(3-(tert-Butyl)-5-(3-fluorophenyl)-4,5-dihydro-1H-pyrazol-1-yl)benzoic acid] | 
26 | 42.5% | > 50 µM | CCOc1ccccc1C1CC(C(C)(C)C)=NN1c1ccc(C(=O)O)cc1 (centres unmarked) [Compound 18, 4-(3-(tert-Butyl)-5-(2-ethoxyphenyl)-4,5-dihydro-1H-pyrazol-1-yl)benzoic acid] | 
27 | 85.8% |  | COc1ccc(C2CC(C(C)(C)C)=NN2c2ccc(C(=O)O)cc2)c(OC)c1 (centres unmarked) [Compound 16, 4-(3-tert-Butyl-5-(2,4-dimethoxyphenyl)-4,5-dihydro-1H-pyrazol-1-yl)benzoic acid] | 
28 | 49.8% | > 50 µM | COc1ccccc1C1CC(C(C)(C)C)=NN1c1ccc(C(=O)O)cc1 (centres unmarked) [Compound 14, 4-(3-(tert-Butyl)-5-(2-methoxyphenyl)-4,5-dihydro-1H-pyrazol-1-yl)benzoic acid] | 
29 | 100% | 35.6 µM | CC(C)(C)C1=NN(c2ccc(C(=O)O)cc2)C(c2ccc(-c3ccccc3)cc2)C1 (centres unmarked) [Compound 25, 4-(5-([1,1’-Biphenyl]-4-yl)-3-(tert-butyl)-4,5-dihydro-1H-pyrazol-1-yl)benzoic acid] | 
30 | 72% | 18.9 µM | CC(C)(C)c1cc(-c2ccccc2)n(-c2ccc(C(=O)O)cc2)n1 [Compound 34, 4-(3-tert-Butyl-5-phenyl-1H-pyrazol-1-yl)benzoic acid] | reduction in PDE5 inhibitory activity of pyrazole vs pyrazoline (human recombinant PDE5): 3–4 times
31 | 91% |  | CC(C)(C)C1=NN(c2ccc(C(=O)O)cc2)C(c2ccc([N+](=O)[O-])cc2)C1 (centres unmarked) [Compound 21, 4-(3-tert-Butyl-5-(4-nitrophenyl)-4,5-dihydro-1H-pyrazol-1-yl)benzoic acid] | 
32 | 95.7% |  | CC(C)(C)C1=NN(c2ccc(C(=O)O)cc2)C(c2cccc(Cl)c2)C1 (centres unmarked) [Compound 6, 4-(3-(tert-Butyl)-5-(3-chlorophenyl)-4,5-dihydro-1H-pyrazol-1-yl)benzoic acid] | 
33 | 86.3% |  | CC(C)(C)C1=NN(c2ccc(C(=O)O)cc2)C(c2ccccc2F)C1 (centres unmarked) [Compound 2, 4-(3-(tert-Butyl)-5-(2-fluorophenyl)-4,5-dihydro-1H-pyrazol-1-yl)benzoic acid] | 
34 | 100% |  | CC(C)(C)C1=NN(c2ccc(C(=O)O)cc2)C(c2ccccc2Br)C1 (centres unmarked) [Compound 8, 4-(5-(2-Bromophenyl)-3-(tert-butyl)-4,5-dihydro-1H-pyrazol-1-yl)benzoic acid] | 
